In ChEMBL document CHEMBL5500351, “Active site-directed probes targeting dipeptidyl peptidases 8 and 9” (Eur J Med Chem, 2024):
pIC50: −log10 of the molar value.

Assays:
Dipeptidyl peptidase 2 = Dipeptidyl peptidase 2 (Homo sapiens, UniProt Q9UHL4); assay: Inhibition of recombinant human DPP2
Summary of the method: (§1)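 IC50 reported as the mean ± standard deviation of three independent determinations against each protease.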

Prolyl endopeptidase FAP = biological target: T1, Prolyl endopeptidase FAP (Homo sapiens, UniProt Q12884); assay: Inhibition of recombinant human FAP; summary of the method: as §1
T1 sequence (Q12884 whole entry): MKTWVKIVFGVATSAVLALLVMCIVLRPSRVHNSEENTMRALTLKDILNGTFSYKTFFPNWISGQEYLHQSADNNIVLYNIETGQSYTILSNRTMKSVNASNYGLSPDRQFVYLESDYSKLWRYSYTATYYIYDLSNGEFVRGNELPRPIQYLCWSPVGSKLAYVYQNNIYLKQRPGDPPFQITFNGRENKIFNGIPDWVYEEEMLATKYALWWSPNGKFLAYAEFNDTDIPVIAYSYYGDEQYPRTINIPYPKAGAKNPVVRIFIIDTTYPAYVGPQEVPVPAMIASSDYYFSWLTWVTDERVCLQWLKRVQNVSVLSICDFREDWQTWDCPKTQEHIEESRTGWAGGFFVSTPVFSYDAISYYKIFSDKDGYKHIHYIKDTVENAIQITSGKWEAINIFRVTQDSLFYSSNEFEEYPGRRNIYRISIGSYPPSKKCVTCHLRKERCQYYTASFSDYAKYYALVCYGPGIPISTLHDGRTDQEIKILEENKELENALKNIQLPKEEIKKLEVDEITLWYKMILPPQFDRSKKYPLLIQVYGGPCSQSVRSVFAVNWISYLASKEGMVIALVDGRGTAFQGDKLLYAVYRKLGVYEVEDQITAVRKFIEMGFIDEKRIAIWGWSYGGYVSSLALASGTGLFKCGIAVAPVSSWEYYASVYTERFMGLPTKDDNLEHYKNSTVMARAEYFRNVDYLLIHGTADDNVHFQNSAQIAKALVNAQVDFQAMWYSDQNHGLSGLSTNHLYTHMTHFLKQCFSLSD

Dipeptidyl peptidase 4 = Dipeptidyl peptidase 4 (Homo sapiens, UniProt P27487); assay: Inhibition of human DPP4; summary of the method: as §1
Chain of Dipeptidyl peptidase 4 (P27487 whole entry): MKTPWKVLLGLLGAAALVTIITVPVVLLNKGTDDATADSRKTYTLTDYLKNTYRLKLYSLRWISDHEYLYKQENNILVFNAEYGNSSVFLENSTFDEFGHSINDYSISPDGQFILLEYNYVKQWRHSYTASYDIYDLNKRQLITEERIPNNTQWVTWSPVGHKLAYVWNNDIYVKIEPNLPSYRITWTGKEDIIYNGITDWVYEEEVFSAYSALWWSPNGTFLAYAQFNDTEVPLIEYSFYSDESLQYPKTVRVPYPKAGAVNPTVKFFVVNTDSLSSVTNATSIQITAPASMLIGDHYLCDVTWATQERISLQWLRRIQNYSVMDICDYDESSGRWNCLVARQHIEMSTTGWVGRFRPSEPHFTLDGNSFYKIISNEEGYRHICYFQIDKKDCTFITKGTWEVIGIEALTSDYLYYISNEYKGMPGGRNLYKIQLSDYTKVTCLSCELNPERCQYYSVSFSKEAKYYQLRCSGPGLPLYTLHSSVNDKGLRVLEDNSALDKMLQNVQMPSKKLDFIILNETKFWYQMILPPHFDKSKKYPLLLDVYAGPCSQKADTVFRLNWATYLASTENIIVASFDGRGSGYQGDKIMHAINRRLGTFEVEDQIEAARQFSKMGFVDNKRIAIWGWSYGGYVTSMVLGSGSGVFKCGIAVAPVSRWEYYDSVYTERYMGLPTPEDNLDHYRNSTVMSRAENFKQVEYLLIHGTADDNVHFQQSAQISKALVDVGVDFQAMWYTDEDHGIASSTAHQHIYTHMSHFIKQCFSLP

Prolyl endopeptidase = biological target: T2, Prolyl endopeptidase (Homo sapiens, UniProt P48147); assay: Inhibition of recombinant human PREP; summary of the method: as §1
T2 sequence (P48147 whole entry): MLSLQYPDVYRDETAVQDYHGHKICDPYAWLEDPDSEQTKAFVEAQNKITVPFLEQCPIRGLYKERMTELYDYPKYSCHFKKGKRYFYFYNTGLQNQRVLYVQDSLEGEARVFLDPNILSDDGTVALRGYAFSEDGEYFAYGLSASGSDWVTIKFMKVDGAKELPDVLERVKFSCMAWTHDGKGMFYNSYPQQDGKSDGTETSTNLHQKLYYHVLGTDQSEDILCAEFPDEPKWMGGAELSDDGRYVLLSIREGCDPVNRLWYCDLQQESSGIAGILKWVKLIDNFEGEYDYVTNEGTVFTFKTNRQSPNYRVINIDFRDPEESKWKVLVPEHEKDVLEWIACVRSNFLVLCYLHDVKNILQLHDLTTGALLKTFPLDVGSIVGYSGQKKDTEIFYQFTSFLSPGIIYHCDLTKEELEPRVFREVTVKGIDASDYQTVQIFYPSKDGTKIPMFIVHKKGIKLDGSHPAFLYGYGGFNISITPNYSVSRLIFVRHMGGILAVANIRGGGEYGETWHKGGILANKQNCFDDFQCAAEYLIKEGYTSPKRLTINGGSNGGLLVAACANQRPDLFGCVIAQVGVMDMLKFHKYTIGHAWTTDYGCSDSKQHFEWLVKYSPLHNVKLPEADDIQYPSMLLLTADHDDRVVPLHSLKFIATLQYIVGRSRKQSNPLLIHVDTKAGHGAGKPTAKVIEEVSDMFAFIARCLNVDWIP

Homo sapiens [1] = species on record: Homo sapiens; assay: Selectivity index, ratio of IC50 for inhibition of human DPP8 expressed in baculovirus-infected Sf9 cells to IC50 for inhibition of human DPP9
Summary of the method: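 Selectivity is computed as IC50(DPP8)/IC50(DPP9). Each IC50 was measured against recombinant human DPP8 or DPP9 and is the mean of three independent measurements ± standard deviation.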

Homo sapiens [2] = species on record: Homo sapiens; assay: Selectivity index, ratio of IC50 for inhibition of human DPP8 expressed in baculovirus using Ala-Pro-7-amino-4-trifluormethylcoumarin as substrate to IC50 for inhibition of human DPP9 expressed in baculovirus using Gly-Pro-AMC as substrate
Summary of the method: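 Ratio of IC50 against recombinant human DPP8 to IC50 against recombinant human DPP9, i.e. IC50(DPP8)/IC50(DPP9). Each IC50 is the mean of 3 independent measurements ± standard deviation.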

O=C(CCCCC1SCC2NC(=O)NC21)NCCOCCOCCNC(=O)NC12CC3CC(CC(NCC(=O)N4Cc5ccc(F)cc5C4)(C3)C1)C2 (stereo unspecified)
pIC50 (Dipeptidyl peptidase 2): < 5.30 | pIC50 (Prolyl endopeptidase FAP): < 5.00 | pIC50 (Dipeptidyl peptidase 4): < 5.00 | pIC50 (Prolyl endopeptidase): < 5.00

N[C@@H](CC(=O)N1CCN(C(c2ccc(F)cc2)c2ccc(F)cc2)CC1)C(=O)N1Cc2ccccc2C1
Ratio IC50 (Homo sapiens [1]): 4

CC(C)[C@H](N)C(=O)N1CCC[C@H]1B(O)O
Ratio IC50 (Homo sapiens [2]): 3

O=C(CCCCC1SCC2NC(=O)NC21)NCCOCCNC(=O)NC12CC3CC(CC(NCC(=O)N4Cc5ccc(F)cc5C4)(C3)C1)C2 (stereo unspecified)
pIC50 (Dipeptidyl peptidase 2): < 5.30 | pIC50 (Prolyl endopeptidase FAP): < 5.00 | pIC50 (Dipeptidyl peptidase 4): < 5.00 | pIC50 (Prolyl endopeptidase): < 5.00

O=C(CCCCC1SCC2NC(=O)NC21)NCCOCCNC(=O)NC12CC3CC(CC(NCC(=O)N4Cc5cc(F)c(F)cc5C4)(C3)C1)C2 (stereo unspecified)
pIC50 (Dipeptidyl peptidase 2): < 5.30 | pIC50 (Prolyl endopeptidase FAP): < 5.00 | pIC50 (Dipeptidyl peptidase 4): < 5.00 | pIC50 (Prolyl endopeptidase): < 5.00

O=C(CCCCC1SCC2NC(=O)NC21)NCCOCCOCCNC(=O)NC12CC3CC(CC(NCC(=O)N4Cc5cc(F)c(F)cc5C4)(C3)C1)C2 (stereo unspecified)
pIC50 (Dipeptidyl peptidase 2): < 5.30 | pIC50 (Prolyl endopeptidase FAP): < 5.00 | pIC50 (Dipeptidyl peptidase 4): < 5.00 | pIC50 (Prolyl endopeptidase): < 5.00

O=C(CCCCC1SCC2NC(=O)NC21)NCCOCCOC(=O)NC12CC3CC(CC(NCC(=O)N4Cc5ccc(F)cc5C4)(C3)C1)C2 (stereo unspecified)
pIC50 (Dipeptidyl peptidase 2): < 5.30 | pIC50 (Prolyl endopeptidase FAP): < 5.00 | pIC50 (Dipeptidyl peptidase 4): < 5.00 | pIC50 (Prolyl endopeptidase): < 5.00

O=C(NC12CC3CC(CC(NCC(=O)N4Cc5ccc(F)cc5C4)(C3)C1)C2)OCCOCCNc1ccc([N+](=O)[O-])c2nonc12
pIC50 (Dipeptidyl peptidase 2): < 5.30 | pIC50 (Prolyl endopeptidase FAP): < 5.00 | pIC50 (Dipeptidyl peptidase 4): 6.36 | pIC50 (Prolyl endopeptidase): < 5.00

O=C(NC12CC3CC(CC(NCC(=O)N4Cc5cc(F)c(F)cc5C4)(C3)C1)C2)OCCOCCNc1ccc([N+](=O)[O-])c2nonc12
pIC50 (Dipeptidyl peptidase 2): < 5.30 | pIC50 (Prolyl endopeptidase FAP): < 5.00 | pIC50 (Dipeptidyl peptidase 4): 5.77 | pIC50 (Prolyl endopeptidase): < 5.00

O=C(CCCCC1SCC2NC(=O)NC21)NCCOCCOC(=O)NC12CC3CC(CC(NCC(=O)N4Cc5cc(F)c(F)cc5C4)(C3)C1)C2 (stereo unspecified)
pIC50 (Dipeptidyl peptidase 2): < 5.30 | pIC50 (Prolyl endopeptidase FAP): < 5.00 | pIC50 (Dipeptidyl peptidase 4): < 5.00 | pIC50 (Prolyl endopeptidase): < 5.00

CC[N+]1=C(/C=C/C=C2/N(CCCCCC(=O)NC34CC5CC(CC(NCC(=O)N6Cc7cc(F)c(F)cc7C6)(C5)C3)C4)c3ccc(S(=O)(=O)O)cc3C2(C)C)C(C)(C)c2cc(S(=O)(=O)[O-])ccc21
pIC50 (Dipeptidyl peptidase 2): < 5.30 | pIC50 (Prolyl endopeptidase FAP): < 5.00 | pIC50 (Dipeptidyl peptidase 4): < 5.00 | pIC50 (Prolyl endopeptidase): < 5.00

CN(C)c1cccc2c(S(=O)(=O)NCCOCCOC(=O)NC34CC5CC(CC(NCC(=O)N6Cc7cc(F)c(F)cc7C6)(C5)C3)C4)cccc12
pIC50 (Dipeptidyl peptidase 2): < 5.30 | pIC50 (Prolyl endopeptidase FAP): < 5.00 | pIC50 (Dipeptidyl peptidase 4): < 5.00 | pIC50 (Prolyl endopeptidase): < 5.00

CN(C)c1cccc2c(S(=O)(=O)NCCOCCOC(=O)NC34CC5CC(CC(NCC(=O)N6Cc7ccc(F)cc7C6)(C5)C3)C4)cccc12
pIC50 (Dipeptidyl peptidase 2): < 5.30 | pIC50 (Prolyl endopeptidase FAP): < 5.00 | pIC50 (Dipeptidyl peptidase 4): < 5.00 | pIC50 (Prolyl endopeptidase): < 5.00
